Bioassay records from PubChem BioAssay.
Compounds with a hit are over-represented: about 3% of the library has one in this group of screens.
Cardio protect = cardioprotection against H2O2-induced cell death, primary screen, uHTS, H9c2 cells, ATPLite luminescence; protection from H2O2 cell death, % at 20 µM; actives 0.63% (n = 360,000); AID 588492, 2011; H9c2 cardiomyocytes, H2O2 injury protection, 2 h;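 active means compounds giving at least 50% protection of heart cells from peroxide-induced death in the single-dose screen, raw or plate-pattern-corrected value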;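 further: 0% = DMSO wells with peroxide and 100% = DMSO wells without peroxide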
SENP1 inh = human SENP1 catalytic domain inhibitors, primary screen, biochemical, FRET, uHTS. Sentrin-specific protease 1 (Homo sapiens), Q9P0U3. recombinant SENP1 catalytic domain, CyPet-SUMO1-YPet FRET cleavage. inhibition, % at 10 µM. actives 0.21% (n = 360,000);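 active means inhibition at least 30% at 10 µM, raw YFP signal under a set limit, fluorescence ratio 0.5 to 1.5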;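 further: 0% = enzyme with DMSO and 100% = no enzyme wells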
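material = recombinant human SENP1 catalytic domain, His6-tagged | quantity = 20 pM enzyme | reagent = 25 nM SUMO1 FRET substrate | compound dosing = 10 µM single point, 0.5% DMSO | timing = 50 min enzyme reaction, room temperature, light-protected | detection = FRET, CFP and YFP emission | control set = no-enzyme low, enzyme-DMSO high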
DSG3 Ab inh = inhibitors of pemphigus antibody binding to DSG3, primary screen, biochemical, bead-based, flow cytometry, scFv-GFP | Desmoglein-3 (Homo sapiens), P32926 | DSG3-coupled beads, scFv-anti-DSG3-GFP binding; stronger effect = lower value | binding (percent of control), % at 10 µM | actives 0.48% (n = 310,000) | AID 588358, 2011;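 active means binding more than 3 SD below its plate's average and above zero; inconclusive means below that plate limit but binding exactly zero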;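 further: hits lower antibody fragment binding to DSG3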
Myeloid diff MLP = induction of myeloid progenitor differentiation, primary screen, cell-based, flow cytometry, MLPCN library; ER-HoxA9 myeloid progenitors, lysozyme-GFP differentiation; calls only at 10 µM; actives 1% (n = 360,000); AID 624256, 2012;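 active means normalized GFP-positive differentiation at or above the plate's own cutoff, the solvent-only control mean plus 3 SD; inconclusive means no clear call, values can overlap the other calls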;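 further: cells exposed to compound for four days before flow analysis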
Exocytosis inh = LAMP-1 surface exposure blockers, TALL-104 cells – cell-based, flow cytometry, MLPCN library, primary screen; AID 651702, 2012; TALL-104 LAMP-1 surface exposure; cells stimulated with thapsigargin and PMA; inhibition, % at 10 µM; actives 0.66% (n = 360,000);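 active means inhibition above about 55%, limit read from the data; inconclusive means no clear call, values can overlap the other calls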
HNF4A DNA FP = change in binding of human HNF4A to DNA, primary screen, biochemical, fluorescence polarization, FITC-DNA | 1 h | activity change, % at 10 µM | actives 0.3% (n = 360,000) | AID 1224865, 2016; in the data active means activity change above about 30%, passing the limit was not always enough
Target sequence (P41235 whole entry, looked up): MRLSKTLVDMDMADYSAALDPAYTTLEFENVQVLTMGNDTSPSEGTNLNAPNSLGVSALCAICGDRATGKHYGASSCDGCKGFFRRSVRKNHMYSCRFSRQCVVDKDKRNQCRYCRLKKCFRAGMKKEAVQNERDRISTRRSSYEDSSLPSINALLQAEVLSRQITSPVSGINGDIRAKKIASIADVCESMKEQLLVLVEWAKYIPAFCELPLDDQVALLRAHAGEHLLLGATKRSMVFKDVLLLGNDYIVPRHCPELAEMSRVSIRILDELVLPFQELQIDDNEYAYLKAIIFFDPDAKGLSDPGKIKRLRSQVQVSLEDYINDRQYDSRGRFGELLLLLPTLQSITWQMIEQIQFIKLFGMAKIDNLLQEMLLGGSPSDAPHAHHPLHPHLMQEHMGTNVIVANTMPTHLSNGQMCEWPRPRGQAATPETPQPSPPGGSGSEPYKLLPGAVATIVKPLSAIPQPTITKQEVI
Active calls of the source: *.

How did O=C(O)CC1S/C(=N\N=C2\C(=O)Nc3ccccc32)N(c2ccc(O)cc2)C1=O (centres undefined) do in these assays?
Cardio protect: 3; SENP1 inh: 3; DSG3 Ab inh: 95; Myeloid diff MLP: inactive; Exocytosis inh: 11; HNF4A DNA FP: 0

How did COc1ccc(Cl)cc1C(=O)NNC(=O)COC(=O)CC(NC(C)=O)c1ccccc1 (centres undefined) do in these assays?
Cardio protect: 4; SENP1 inh: 3; DSG3 Ab inh: 101; Myeloid diff MLP: inactive; Exocytosis inh: 1; HNF4A DNA FP: -8

Results for COc1cc(/C=C2/C(=O)c3cccc([N+](=O)[O-])c3C2=O)c(Br)cc1O ?
Cardio protect: -14; SENP1 inh: 5; DSG3 Ab inh: 119; Myeloid diff MLP: inactive; Exocytosis inh: 15; HNF4A DNA FP: -8

Results for Cc1cccc(N2CCN(C(=O)c3ccc(S(=O)(=O)N(C)c4ccccc4)cc3)CC2)c1C ?
Cardio protect: -5; SENP1 inh: 1; DSG3 Ab inh: 98; Myeloid diff MLP: inconclusive; Exocytosis inh: 8; HNF4A DNA FP: -3

How did CNS(=O)(=O)c1cc2c3c(cccc3c1)C(=O)NC2=O do in these assays?
Cardio protect: 58*; SENP1 inh: -3; DSG3 Ab inh: 106; Myeloid diff MLP: inactive; Exocytosis inh: -3; HNF4A DNA FP: 1

What do the screens show for `CSc1nnc2c(n1)c(C)nn2-c1cccc(C)c1`?
Cardio protect: -2; SENP1 inh: 6; DSG3 Ab inh: 86*; Myeloid diff MLP: inactive; Exocytosis inh: -1; HNF4A DNA FP: 1

How did O=C(N/N=C/c1ccsc1)c1ccc2ccccc2n1 do in these assays?
Cardio protect: -2; SENP1 inh: 2; DSG3 Ab inh: 106; Myeloid diff MLP: inactive; Exocytosis inh: 0; HNF4A DNA FP: -4

How did O=C(O)CCC(=O)OC1CC2CCC1C2 (centres undefined) do in these assays?
Cardio protect: 0; SENP1 inh: 0; DSG3 Ab inh: 101; Myeloid diff MLP: inactive; Exocytosis inh: -5; HNF4A DNA FP: 5

What do the screens show for `Cn1c(NCC(O)c2ccccc2)nc2c1c(=O)n(Cc1ccc(Cl)cc1)c(=O)n2C` (centres undefined)?
Cardio protect: -17; SENP1 inh: -3; DSG3 Ab inh: 108; Myeloid diff MLP: inactive; Exocytosis inh: -8; HNF4A DNA FP: 1

Results for CC1CCCC(C)N1C(=O)CSc1nc(N)cc(N)n1 (centres undefined) ?
Cardio protect: 3; SENP1 inh: -1; Myeloid diff MLP: inactive; Exocytosis inh: -1; HNF4A DNA FP: 53*

What do the screens show for `COC(=O)C1CCN(C(=O)COC(=O)c2cc(-c3ccccc3)nc3ccc(OC)cc23)CC1`?
Cardio protect: 22; SENP1 inh: -109; DSG3 Ab inh: 100; Myeloid diff MLP: active; Exocytosis inh: 0; HNF4A DNA FP: -4

What do the screens show for `Cc1onc(-c2ccccc2)c1C(=O)N[C@@H]1C(=O)N2C1SC(C)(C)[C@@H]2C(=O)O` (some centres undefined)?
Cardio protect: 12; SENP1 inh: -4; DSG3 Ab inh: 103; Myeloid diff MLP: inactive; Exocytosis inh: 1; HNF4A DNA FP: -3

Results for COC(=O)c1cc(C(=O)OCC(=O)N2c3ccccc3NC(=O)C2(C)C)cc([N+](=O)[O-])c1 ?
Cardio protect: 58*; SENP1 inh: 3; Myeloid diff MLP: inactive; Exocytosis inh: 1; HNF4A DNA FP: -3

What do the screens show for `Cc1ccc(S(=O)(=O)N(C)C[C@H]2OCc3cn(nn3)CCCC(=O)N([C@@H](C)CO)C[C@@H]2C)cc1`?
Cardio protect: 9; SENP1 inh: -1; Myeloid diff MLP: inactive; Exocytosis inh: 3; HNF4A DNA FP: -1

Results for Cc1ccc(/C=C2\SC(N3CCCCC3)=NC2=O)cc1 ?
Cardio protect: 0; SENP1 inh: 3; DSG3 Ab inh: 102; Myeloid diff MLP: inactive; Exocytosis inh: 2; HNF4A DNA FP: 2
